# High-throughput results (PubChem BioAssay)
# PP5 primary: inhibitors of human protein phosphatase 5 (PP5) | AID 1987 | 320,000 compounds, 0.18% hits | purified PP5c, OMFP substrate fluorescence | inhibition, % at 6.7 µM;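 active means inhibition above the campaign's mean inhibition across all tested compounds plus 3 SD, cut at about 9.5% in these data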
# PP1 counter: blocks human PP1-alpha phosphatase, a PP5 counter-screen; P62136; purified PP1alpha, OMFP fluorescence; inhibition, % at 6.7 µM; 320,000 compounds, 0.9% hits; AID 2235;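 active means inhibition above the mean inhibition of all tested compounds plus 3 SD, computed separately for each screening campaign, cut at about 15% in these data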
# Target sequence (P62136 whole entry, looked up): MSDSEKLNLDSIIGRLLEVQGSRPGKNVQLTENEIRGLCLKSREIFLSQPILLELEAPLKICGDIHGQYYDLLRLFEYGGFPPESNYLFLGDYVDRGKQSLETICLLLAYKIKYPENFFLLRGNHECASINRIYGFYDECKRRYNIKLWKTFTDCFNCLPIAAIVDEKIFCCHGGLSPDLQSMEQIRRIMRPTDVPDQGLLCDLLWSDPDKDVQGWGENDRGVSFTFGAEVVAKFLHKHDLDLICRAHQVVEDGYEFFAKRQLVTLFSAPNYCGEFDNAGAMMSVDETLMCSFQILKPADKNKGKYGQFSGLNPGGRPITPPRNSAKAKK
# m5-HT2A agonist: agonists of mouse serotonin 5-HT2A receptor (HTR2A). P35363. CHO-K1 mHTR2A beta-arrestin complementation, luminescence; percent of 30 µM serotonin response. AID 624169. activation, % at 7.6 µM. 360,000 compounds, 0.66% hits;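 active means activation above a run cutoff, the mean activation of all tested compounds plus 3 SD, cut at about 14% in these data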
# JMJD2C inh: human JMJD2C demethylase inhibition | Q9H3R0 | GST-JMJD2C(1-420) H3K9me3 demethylation, DELFIA europium | inhibition, % at 2.35 µM | 330,000 compounds, 0.069% hits | AID 2099;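 active means more than half of a compound's replicate wells show inhibition beyond 50%, single wells judged on their own value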;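 further: signal counts dimethyl H3K9 product captured on neutravidin plate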
# T cell modulator: T cell immune modulators affecting CD8 T cell-vesicle binding. 330,000 compounds, 0.068% hits. response (vesicle binding), % at 7 µM. AID 2052. 2C CD8+ T cell-vesicle binding, flow cytometry; stronger effect = lower value;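 active means response, share of CD8 T cells binding vesicles, and their 90th percentile fluorescence all below set limits, cut at about 80% in these data, passing the limit was not always enough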;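 further: values below 100% mean blocked vesicle binding to the CD8+ T cells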
#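 material = purified 2C TCR transgenic mouse naive CD8+ T cells | controls = Unloaded micro-vesicles (low), QL9 vesicles with 0.7% DMSO (high) | detection = cytometric PE anti-B7-1 and Alexa647 anti-CD8 signals after 1% paraformaldehyde fixation | incubation = binding step 1.5 h, 37 °C, antibody labelling 20 min, ice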
# MOR ag counter: counter-screen for mouse HTR2A agonists: human mu opioid receptor agonists; shares compounds with m5-HT2A agonist; U2OS OPRM1 beta-arrestin PathHunter, luminescence; DMSO 0%, DAMGO 9.3 µM 100%; activation, % at 9.3 µM; 2,300 compounds, 5.3% hits; AID 624380;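 active means mean activation above the mean of DMSO-only wells plus 3 SD, cut at about 0.5% in these data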
# HTR2A ag conf: mouse HTR2A agonism confirmed; shares compounds with m5-HT2A agonist; CHO-K1 PathHunter beta-arrestin recruitment, luminescence; DMSO 0%, 30 µM serotonin 100%; activation, % at 7.6 µM; 2,300 compounds, 19% hits; AID 624381;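 active means mean activation across triplicates above the hit threshold derived in the original primary screen, cut at about 15% in these data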
# Numbers stand for hits; – = inactive; · = no result shown. Rows were chosen to be rich in hits. Some 1.7% of all compounds tested hit in one or more screens of this group.
SMILES,PP5 primary,PP1 counter,m5-HT2A agonist,JMJD2C inh,T cell modulator,MOR ag counter,HTR2A ag conf
CCCCC(c1nnnn1CC1CCCO1)N1CCN(c2nc3ccccc3s2)CC1 (configuration not stated),·,·,16,·,·,–,–
COc1cc(/C=C2\SC(=O)N(CCNC(=O)c3c(C)noc3C)C2=O)cc(OC)c1OC,·,·,20.8,–,–,–,–
C[C@@H]1CN([C@@H](C)CO)S(=O)(=O)c2ccc(-c3ccccc3)cc2O[C@@H]1CN(C)Cc1ccccc1C(=O)O,·,·,18.9,·,·,–,–
COc1ccc([C@@H]2Sc3ccccc3NC(=O)[C@@H]2O)cc1,–,–,–,–,–,·,·
Cc1ccccc1-c1ccc(/C=C2/SC(N3CCOCC3)=NC2=O)o1,–,–,21,–,–,–,89
O=C(Nc1ccccc1C(=O)Nc1nnc(C(F)(F)F)s1)c1ccccc1,–,–,14.5,–,–,–,–
Cc1cccc(C2CN(C)CCc3c2cc(O)c(O)c3Cl)c1 (configuration not stated),–,–,21.7,·,–,–,34.0
COC(=O)C1CCN(CC(=O)Nc2ccc3c(c2)OCCO3)CC1,·,·,32,–,–,–,42
Cc1ccc(S(=O)(=O)N2CCN(C(=O)COc3ccc(Br)cc3)CC2)cc1,–,–,–,–,–,·,·
COC(=O)C1=C(Cn2cnc3ccccc32)NC(=O)NC1c1cc(C)ccc1C (configuration not stated),–,–,73.0,–,–,·,45.6
COc1cccc(N2CCN(Cc3nc(N)nc(N4CCCc5ccccc54)n3)CC2)c1,–,–,17,–,–,–,42
COc1cccc(OCC(O)CN2CCN(c3ccccn3)CC2)c1 (configuration not stated),–,–,33.1,–,–,–,83.8
CC(O)CCC(=O)NCCNC(=O)CCC(C)O (configuration not stated),–,–,20,–,–,–,–
COc1ccccc1NC(=O)COC(=O)Cc1c[nH]c2ccccc12,–,–,15,–,–,–,–
COc1cccc(CN2CCC2(C)C(=O)Nc2cccc(NS(C)(=O)=O)c2)c1OC (configuration not stated),·,·,–,·,·,·,·
O=C1CC[C@@H](C(=O)N2CSC[C@H]2C(=O)O)N1,–,–,46.5,–,–,–,–
Cc1c(C(=O)N2CCOCC2)cc(C(C)(C)C)n1-c1ccccc1,–,–,–,–,–,·,·
O=C(c1ccccc1)N1CCN(Cc2ccc3c(c2)OCO3)CC1,–,–,–,–,–,·,·
C[C@@H]1CN([C@H](C)CO)S(=O)(=O)c2ccc(C#Cc3ccccc3F)cc2O[C@H]1CN(C)C(=O)c1ccc2c(c1)OCO2,·,·,19.9,·,·,–,31.8
COc1ccc(-c2nnc(NC(=O)c3ccc(S(=O)(=O)N4CCc5ccccc5C4)cc3)o2)cc1,–,–,–,–,–,·,·
O=C(CCN1CCN(c2ccccc2)CC1)N/N=C/c1ccccc1OC(F)F,–,–,17.3,–,–,–,49.7
Cc1[nH]n(-c2ccccc2)c(=O)c1C=Nc1cnc2ccccc2c1,–,–,–,–,–,·,·
COc1ccc(/C=N/NC(=O)c2cccc([N+](=O)[O-])c2)cc1OC(=O)c1ccc(C)cc1,–,–,20.1,–,–,–,–
COc1cc(NC(=O)C2CC(c3ccccc3Cl)=NO2)cc(OC)c1OC (configuration not stated),–,–,18,–,–,–,–
CCc1nnc(N/N=C/c2ccc(O)c(OC)c2)n1N,–,–,–,–,–,·,·
SMILES,PP5 primary,PP1 counter,m5-HT2A agonist,JMJD2C inh,T cell modulator,MOR ag counter,HTR2A ag conf
CCC(=O)c1ccc(OCC(=O)OCc2csc(CC(=O)Nc3ccccc3C)n2)cc1,·,·,19,·,·,–,–
COc1ccc(NS(=O)(=O)c2ccc(O)c(NC(=O)c3cc4c(C)nn(-c5ccc(F)cc5)c4s3)c2)cc1,–,–,–,–,–,·,·
CC1CCCC(NC(=O)CCNS(=O)(=O)c2ccc(Br)cc2)C1C (configuration not stated),–,–,–,–,–,·,·
C[C@@H]1CN([C@@H](C)CO)S(=O)(=O)c2ccc(Br)cc2O[C@@H]1CN(C)S(=O)(=O)c1cn(C)cn1,·,·,17.1,·,·,–,–
CCCCN1C(=O)CC(SC2CC(=O)N(CCCC)C2=O)C1=O (configuration not stated),·,·,–,·,·,·,·
COc1ccc(-c2nc(CS(=O)CC(=O)NCCCN3CCOCC3)c(C)o2)cc1OC (configuration not stated),–,–,16.9,–,–,–,–
COc1ccccc1NC(=O)Cn1nnc(-c2ccccc2NC(=O)c2cnccn2)n1,–,–,–,–,–,·,·
COC(=O)c1ccc(Cn2c(C)c(C(=O)NCc3ccco3)sc2=O)o1,·,·,–,·,·,·,·
S=c1[nH]nc(CSCc2ccccc2Cl)n1C1CCCCC1,·,·,29.3,–,·,–,–
COC(=O)C1=CN(Cc2ccc(OC)c(OC)c2)C=C(C(=O)OC)C1c1ccccc1F,·,·,17,–,–,–,–
COCCC(=O)Nc1ccc2c(c1)CN(C(=O)CSC)CC2,–,–,–,–,–,·,·
CC(C)N=c1scc(-c2ccco2)n1/N=C/c1ccc(O)c(O)c1,–,–,18,·,–,1.1,–
COc1cc(/C=N/NC(=O)CSc2cc(C)c(Br)cc2C)ccc1O,–,–,–,–,–,·,·
CC(=O)NC(c1ccc(Cl)cc1)c1ccc2cccnc2c1O (configuration not stated),·,·,–,·,·,·,·
COc1ccc(CCn2c(C)cc(C(=O)CN3C(=O)C(=O)N(C4CCCC4)C3=O)c2C)cc1OC,·,·,–,·,·,·,·
O=[N+]([O-])c1ccc(OCC(O)CN2CCN(c3ccccc3F)CC2)cc1 (configuration not stated),–,–,19.9,–,–,–,46.0
COc1ccccc1NC(=O)CN1CCN(c2ccccn2)CC1,–,–,16,–,–,–,37
COc1cccc(CN2CCN(C(=S)NCc3ccc(Cl)cc3)CC2)c1,–,–,29,–,–,0.8,25
COc1ccc(CCN2CC(C(=O)N(C)Cc3ccc(C)o3)CCC2=O)cc1 (configuration not stated),–,–,–,–,–,·,·
CC(=O)NC(c1ccccc1)c1cc(Cl)c2cccnc2c1O (configuration not stated),–,–,–,–,–,·,·
Cc1ccccc1CC(=O)N1CCN(S(=O)(=O)c2cccs2)CC1,–,–,16,–,–,–,–
COc1ccccc1NC(=O)N1CCN(Cc2ccc3c(c2)OCO3)CC1,–,–,–,–,–,·,·
O=C(C1CCN(c2ncnc3c2nc2n3CCCCC2)CC1)N1CCN(c2cccc(Cl)c2)CC1,–,–,18,–,–,–,–
CCc1nc2c(OCC(=O)c3ccc(F)cc3)cccn2c1N(C)C(=O)C(C)C,·,·,24.3,·,·,–,–
Clc1ccc2c(SCC3CO3)c3ccccc3nc2c1 (configuration not stated),·,·,–,·,·,·,·
Cc1cc(NC(=O)COC(=O)C2CCN(S(=O)(=O)c3cccc(Cl)c3Cl)CC2)no1,–,–,24,–,–,–,–
